Common to all, as to assay type: functional, cell-based
The test system of experiment [1] is HL-60. In words: Phototoxicity against human HL60 cells irradiated with 4.1 J/cm^2 broad spectrum light treated 2 hrs before irradiation measured after 24 hrs by MTT assay. As to conditions: HL-60, light or radiation study. The gist of the method: (§1)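 HL60 at 15000 cells/well; HSC-2 and HK1 at 3000 cells/well, adhered overnight; phenol-red-free medium with 10% FBS. Compound tested at 0.001–100.0 μM from DMSO stock; controls 0.01% DMSO. After 2 h, irradiated with broad-spectrum light at 6.8 mW/cm2, or dark. After 24 h, MTT 4 h at 37 °C, formazan in DMSO, A570. Three determinations, mean ± SD.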
On the technique in general: Tetrazolium assays rely on reduction of a dye to a coloured formazan, in cell work by metabolically active cells.

The test system of experiment [2] is HL-60. Description: Cytotoxicity against human HL60 cells after 24 hrs by MTT assay. The conditions noted are these: HL-60, 24 h. The gist of the method:
as §1

The subject of experiment [3] is HSC-2. Description: Phototoxicity against human HSC2 cells irradiated with 4.1 J/cm^2 broad spectrum light treated 2 hrs before irradiation measured after 24 hrs by MTT assay. The conditions noted are these: HSC-2, light or radiation study. In a few lines: as §1
The subject of experiment [4] is HSC-2. Description: Cytotoxicity against human HSC2 cells after 24 hrs by MTT assay. The conditions noted are these: HSC-2, 24 h. The gist of the method: as §1
Experiment [5] is described as follows: Phototoxicity against human HK1 cells irradiated with 4.1 J/cm^2 broad spectrum light treated 2 hrs before irradiation measured after 24 hrs by MTT assay. The conditions noted are these: HK-1, light or radiation study. The gist of the method:
as §1

Experiment [6] can be described thus: Cytotoxicity against human HK1 cells after 24 hrs by MTT assay. As to conditions: HK-1, 24 h. The gist of the method: as §1

On to `CC1=CC(C)=[N+]2C1=C(c1ccc(I)cc1)c1c(C)cc(C)n1[B-]2(F)F`, for which the IC50 was 2.7 µM in the experiment on HL-60 [1]; more than 100 µM with HL-60 [2]; 5.1 µM in the experiment on HSC-2 [3]; more than 100 µM with HSC-2 [4]; 5.7 µM in experiment [5]; more than 100 µM in experiment [6].
`COC(=O)C1=CCCC1C1=C(C)C2=Cc3c(C)c(C4CCC=C4C(=O)OC)c(C)n3[B-](F)(F)[N+]2=C1C` (configuration not stated): the IC50 with HL-60 [1] was 3.8 µM; with HL-60 [2], more than 100 µM; in experiment [5] it was 4.8 µM; in experiment [6], more than 100 µM.
As to `COC(=O)C1=CCCCC1C1=C(C)C2=Cc3c(C)cc(C)n3[B-](F)(F)[N+]2=C1C` (configuration not stated), the IC50 in the experiment on HL-60 [1] is 4.9 µM; in the experiment on HL-60 [2] it was more than 100 µM; in the experiment on HSC-2 [3] it was 4.1 µM; with HSC-2 [4], more than 100 µM; in experiment [5] it was 5 µM; in experiment [6], more than 100 µM.
On to `CC1=C(/C=C/S(=O)(=O)O)C(C)=[N+]2C1=Cc1c(C)cc(C)n1[B-]2(F)F`, for which the IC50 (with HL-60 [1]; in the experiment on HL-60 [2]; in the experiment with HSC-2 [3]; in the experiment with HSC-2 [4]; in experiment [5]; in experiment [6]) was more than 100 µM in each case.
Consider `CC1=C(I)C(C)=[N+]2C1=Cc1c(C)c(I)c(C)n1[B-]2(F)F`, for which the IC50 was 0.062 µM with HL-60 [1]; more than 100 µM with HL-60 [2]; 0.64 µM with HSC-2 [3]; more than 100 µM in the experiment with HSC-2 [4]; 0.57 µM in experiment [5]; more than 100 µM in experiment [6].
As for `CCCCOC(=O)/C=C/C1=C(C)C2=Cc3c(C)cc(C)n3[B-](F)(F)[N+]2=C1C`, the half-inhibitory concentration (IC50) was 0.49 µM in the experiment with HL-60 [1]; more than 100 µM in the experiment with HL-60 [2]; 0.6 µM in the experiment on HSC-2 [3]; more than 100 µM in the experiment with HSC-2 [4]; 1.1 µM in experiment [5]; 99.6 µM in experiment [6].
As to `CC1=C(/C=C/C(=O)O)C(C)=[N+]2C1=Cc1c(C)cc(C)n1[B-]2(F)F`, the IC50 (in the experiment with HL-60 [1]; in the experiment with HL-60 [2]; in the experiment with HSC-2 [3]; in the experiment on HSC-2 [4]; in experiment [5]; in experiment [6]) was more than 100 µM in each case.
For the molecule `COC(=O)/C=C/C1=C(C)C2=Cc3c(C)c(/C=C/C(=O)OC)c(C)n3[B-](F)(F)[N+]2=C1C`, the IC50 with HL-60 [1] was 5.2 µM; in the experiment with HL-60 [2], more than 100 µM; in the experiment on HSC-2 [3], 11.1 µM; in the experiment on HSC-2 [4], more than 100 µM; in experiment [5] it was 8.5 µM; in experiment [6], more than 100 µM.
For the molecule `CCCCOC(=O)/C=C/C1=C(C)C2=Cc3c(C)c(/C=C/C(=O)OCCCC)c(C)n3[B-](F)(F)[N+]2=C1C`, the IC50 is 57.7 µM in the experiment with HL-60 [1]; more than 100 µM in the experiment on HL-60 [2]; 37.7 µM in the experiment on HSC-2 [3]; more than 100 µM with HSC-2 [4]; more than 100 µM in experiment [5]; more than 100 µM in experiment [6].
Turning to `CC1=CC(C)=[N+]2C1=Cc1c(C)cc(C)n1[B-]2(F)F`, the IC50 with HL-60 [1] was 4.4 µM; in the experiment with HL-60 [2], more than 100 µM; with HSC-2 [3] it was 8.7 µM; in the experiment with HSC-2 [4], more than 100 µM; in experiment [5], 6.2 µM; in experiment [6], 76.8 µM.
For `CC1=C(I)C(C)=[N+]2C1=C(c1ccc(I)cc1)c1c(C)c(I)c(C)n1[B-]2(F)F`, the half-inhibitory concentration (IC50) in the experiment on HL-60 [1] turned out to be 0.42 µM; in the experiment on HL-60 [2] it was 10 µM; in the experiment on HSC-2 [3] it was 0.5 µM; in the experiment with HSC-2 [4], 10 µM; in experiment [5] it was 0.69 µM; in experiment [6] it was 95.5 µM.
As for `CC1=C(C=O)C(C)=[N+]2C1=Cc1c(C)cc(C)n1[B-]2(F)F`, the IC50 (in the experiment on HL-60 [1]; in the experiment with HL-60 [2]; in the experiment with HSC-2 [3]; in the experiment on HSC-2 [4]; in experiment [5]; in experiment [6]) was more than 100 µM in each case.
Turning to `CC1=C(S(=O)(=O)O)C(C)=[N+]2C1=C(c1ccc(I)cc1)c1c(C)c(S(=O)(=O)O)c(C)n1[B-]2(F)F`, the IC50 was 54.3 µM with HL-60 [1]; more than 100 µM in the experiment with HL-60 [2]; 59.4 µM in the experiment on HSC-2 [3]; more than 100 µM with HSC-2 [4]; 59 µM in experiment [5]; more than 100 µM in experiment [6].
With `COC(=O)/C=C/C1=C(C)C2=Cc3c(C)cc(C)n3[B-](F)(F)[N+]2=C1C`, the IC50 was 4.8 µM with HL-60 [1]; more than 100 µM in the experiment with HL-60 [2]; 5.4 µM in the experiment with HSC-2 [3]; more than 100 µM in the experiment on HSC-2 [4]; 5.3 µM in experiment [5]; more than 100 µM in experiment [6].

A word on the IC50: it is the midpoint of a concentration-inhibition curve.

Values taken from ChEMBL document CHEMBL1156295, “In vitro and in vivo photocytotoxicity of boron dipyrromethene derivatives for photodynamic therapy” (J Med Chem, 2010).
